Converted amounts (≈) assume the structure as drawn.
Assays:
Trichoderma viride = assay: Antifungal activity against Trichoderma viride IAM 5061 after 72 hrs by microdilution test; assay type: functional
Procedure, shortened: (§1)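 Modified microdilution in malt broth. Spores were washed from malt agar with sterile 0.85% saline containing 0.1% Tween 80 and adjusted to about 1.0 × 10⁵ per well. Compounds were dissolved in DMSO and tested at […] µg/ml. Incubation 72 h at 28 °C. MIC is the lowest concentration with no visible growth under a binocular microscope. MFC by 2 µl subculture and a further 72 h at 28 °C.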

Aspergillus flavus = assay: Antifungal activity against Aspergillus flavus ATCC 9643 after 72 hrs by microdilution test; assay type: functional; conditions: ATCC 9643, 72 h; procedure, shortened: as §1
[1] = Partition coefficient, log P of the compound; assay type: physicochemical; conditions: octanol/water
Procedure, shortened: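 Calculated, not measured: AlogP, IAlogP, ClogP, Cosmo logP, mlogP, Kowwin and XlogP were computed and averaged.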

Salmonella typhimurium = assay: Antibacterial activity against Salmonella Typhimurium ATCC 13311 after 24 hrs by microdilution test; assay type: functional, Salmonella enterica subsp. enterica serovar Typhimurium; conditions: Salmonella enterica, ATCC 13311, 24 h
Procedure, shortened: (§2)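 Broth microdilution in LB medium in 96-well plates. Inoculum 1.0 × 10⁴ CFU per well, from a suspension set to 1.0 × 10⁵ CFU/ml in sterile saline. Compounds at […] µg/ml. Incubation 24 h at 28 °C. MIC is the lowest concentration with no visible growth under a binocular microscope. MBC by subculturing 2 µl into fresh broth for a further 72 h. OD540 read against blank. DMSO negative control.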

Talaromyces funiculosus = assay: Antifungal activity against Penicillium funiculosum ATCC 36839 after 72 hrs by microdilution test; assay type: functional; conditions: ATCC 36839, 72 h; procedure, shortened: as §1
Micrococcus luteus = assay: Antibacterial activity against Micrococcus flavus ATCC 10240 after 24 hrs by microdilution test; assay type: functional; conditions: ATCC 10240, 24 h; procedure, shortened: as §2
Aspergillus versicolor = assay: Antifungal activity against Aspergillus versicolor ATCC 11730 after 72 hrs by microdilution test; assay type: functional; conditions: ATCC 11730, 72 h; procedure, shortened: as §1
[2] = system: Staphylococcus epidermidis; assay: Antibacterial activity against Staphylococcus epidermidis ATCC 12228 after 24 hrs by microdilution test; assay type: functional; conditions: ATCC 12228, 24 h; procedure, shortened: as §2
Aspergillus niger = assay: Antifungal activity against Aspergillus niger ATCC 6275 after 72 hrs by microdilution test; assay type: functional; conditions: ATCC 6275, 72 h; procedure, shortened: as §1
Enterobacter cloacae = assay: Antibacterial activity against Enterobacter cloacae after 24 hrs by microdilution test; assay type: functional; procedure, shortened: as §2
Escherichia coli = assay: Antibacterial activity against Escherichia coli ATCC 35210 after 24 hrs by microdilution test; assay type: functional; conditions: ATCC 35210, 24 h; procedure, shortened: as §2
Bacillus cereus = assay: Antibacterial activity against Bacillus cereus ATCC 10907 after 24 hrs by microdilution test; conditions: ATCC 10907, 24 h
Aspergillus ochraceus = assay: Antifungal activity against Aspergillus ochraceus ATCC 12066 after 72 hrs by microdilution test; assay type: functional; conditions: ATCC 12066, 72 h; procedure, shortened: as §1
Salmonella enteritidis = assay: Antibacterial activity against Salmonella enteritidis ATCC 13076 after 24 hrs by microdilution test; assay type: functional, Salmonella enterica subsp. enterica serovar Enteritidis; conditions: Salmonella enterica, ATCC 13076, 24 h; procedure, shortened: as §2

## COc1cc(Cc2n[nH]c(=S)n2-c2ccc(Cl)cc2)c(S(=O)(=O)N(C)C)cc1OC
Trichoderma viride
  MFC: 100 µg/mL (≈ 213 µM)
  MIC: 50 µg/mL (≈ 107 µM)
Aspergillus flavus
  MFC: 100 µg/mL (≈ 213 µM)
  MIC: 50 µg/mL (≈ 107 µM)
[1]
  logP: 2.4
Salmonella typhimurium
  MBC: 150 µg/mL (≈ 320 µM)
  MIC: 150 µg/mL (≈ 320 µM)
Talaromyces funiculosus
  MFC: 100 µg/mL (≈ 213 µM)
  MIC: 100 µg/mL (≈ 213 µM)
Micrococcus luteus
  MBC: 150 µg/mL (≈ 320 µM)
  MIC: 150 µg/mL (≈ 320 µM)
Aspergillus versicolor
  MFC: 150 µg/mL (≈ 320 µM)
  MIC: 100 µg/mL (≈ 213 µM)
[2]
  MBC: 150 µg/mL (≈ 320 µM)
  MIC: 150 µg/mL (≈ 320 µM)
Aspergillus niger
  MFC: 150 µg/mL (≈ 320 µM)
  MIC: 100 µg/mL (≈ 213 µM)
Enterobacter cloacae
  MBC: 100 µg/mL (≈ 213 µM)
  MIC: 100 µg/mL (≈ 213 µM)
Escherichia coli
  MBC: 150 µg/mL (≈ 320 µM)
  MIC: 100 µg/mL (≈ 213 µM)
Bacillus cereus
  MBC: 150 µg/mL (≈ 320 µM)
  MIC: 150 µg/mL (≈ 320 µM)
Aspergillus ochraceus
  MFC: 150 µg/mL (≈ 320 µM)
  MIC: 100 µg/mL (≈ 213 µM)
Salmonella enteritidis
  MBC: 150 µg/mL (≈ 320 µM)
  MIC: 150 µg/mL (≈ 320 µM)

Source: ChEMBL document CHEMBL1143237, “Sulfonamide-1,2,4-triazole derivatives as antifungal and antibacterial agents: synthesis, biological evaluation, lipophilicity, and conformational studies” (Bioorg Med Chem, 2008)
